High-throughput results as filed in PubChem BioAssay.
Hits are enriched below; roughly 2.3% of the tested compounds scored in any of these assays.
Rpn11 block: Rpn11 (human) deubiquitinase inhibition | human 26S proteasome, Ub4-pepOG fluorescence polarization; 20S core pre-blocked with epoxomicin | hit rate 0.59% among 360,000 | inhibition, % at 20 µM | AID 588493 | O00487;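 active = inhibition at 20 µM, scaled to each plate's controls, above about 33%, limit read from the data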
Target sequence (O00487 whole entry, looked up): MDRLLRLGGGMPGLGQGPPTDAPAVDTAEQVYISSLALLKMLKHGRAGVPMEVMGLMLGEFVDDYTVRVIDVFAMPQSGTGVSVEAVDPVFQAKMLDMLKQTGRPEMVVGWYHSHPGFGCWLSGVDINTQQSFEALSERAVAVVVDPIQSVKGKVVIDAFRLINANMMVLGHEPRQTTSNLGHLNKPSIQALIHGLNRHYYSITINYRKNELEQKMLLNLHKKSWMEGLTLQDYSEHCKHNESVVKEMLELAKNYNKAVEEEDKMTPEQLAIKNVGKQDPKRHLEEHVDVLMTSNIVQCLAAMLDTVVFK
Scp1 inh: Scp-1 (human) phosphatase inhibition | inhibition, % at 20 µM | Recombinant Scp1, phosphopeptide, malachite green phosphate absorbance | Q9GZU7 | hit rate 0.88% among 340,000;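 active = inhibition above about 50% at 20 µM, limit read from the data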;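 note: plate controls were DMSO wells with enzyme for no effect and wells lacking enzyme for full effect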
Target sequence (Q9GZU7 76-261 limits assumed): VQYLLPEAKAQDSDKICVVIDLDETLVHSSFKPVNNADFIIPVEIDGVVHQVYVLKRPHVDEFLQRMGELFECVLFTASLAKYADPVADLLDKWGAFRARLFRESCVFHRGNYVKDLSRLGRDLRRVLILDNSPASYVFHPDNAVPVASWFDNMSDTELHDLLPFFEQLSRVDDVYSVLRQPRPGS
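Material – SCP-1 phosphatase catalytic domain, residues 76-261 · Buffer or medium – Acidic Tris acetate buffer with magnesium and detergent · Also added – Phospho 17-mer peptide substrate · Compound – single 20 µM dose, 1% DMSO · Times – 45 min room-temperature reaction, 5 min colour, 30 min stabiliser · Technique – Phosphate-binding colour reagent, absorbance read at 630 nm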
SUMO1 PPI mod: alters human SUMO1 binding to SIM partners; P63165; SUMO1 binding to a labelled peptide, TR-FRET, 1 h; inhibition, % at 20 µM; hit rate 0.33% among 360,000; AID 602429; in the data active = inhibition above about 37%
Target sequence (P63165 whole entry, looked up): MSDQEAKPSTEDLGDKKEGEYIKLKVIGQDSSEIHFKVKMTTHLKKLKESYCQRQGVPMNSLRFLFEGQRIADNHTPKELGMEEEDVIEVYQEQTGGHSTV
STEP inh: blocks human striatal-enriched tyrosine phosphatase; hit rate 0.25% among 360,000; recombinant STEP, OMFP fluorogenic substrate, fluorescence; AID 588621; inhibition, % at 20 µM;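 active = inhibition at 20 µM, scaled per plate between control wells, above about 37%, limit read from the data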;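 note: 0% = DMSO with enzyme and substrate and 100% = substrate only without enzyme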
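medium = Bis-Tris buffer pH 6.0, 2.5 mM DTT, 0.005% Tween 20 | test system = STEP (striatal-enriched tyrosine phosphatase) enzyme, cell-free | measure = normalized % inhibition | compound dosing = 20 µM, 1% DMSO | also added = 25 µM OMFP | schedule = reaction 20 min, ambient temperature | measured by = fluorescence read at 480 nm ex / 540 nm em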
LMPTP inh: blocks human LMPTP phosphatase; inhibition, % at 20 µM; hit rate 0.22% among 360,000; recombinant LMPTP-A, OMFP fluorogenic substrate, fluorescence intensity;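 active = compounds that cut the enzyme signal by at least half of the control window in the single-dose screen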;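 note: plate controls were DMSO wells with enzyme plus substrate for no effect and substrate without enzyme for full effect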
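Test system: LMPTP-A phosphatase enzyme; input: 0.625 nM LMPTP-A final; reagent: OMFP substrate, 400 µM final; compound dosing: 20 µM single dose, 3% DMSO; incubation: 50 min dark incubation at room temperature; measured by: endpoint fluorescence intensity from OMFP dephosphorylation; measure: % inhibition relative to no-enzyme and uninhibited control wells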
DNMT1 block: blocks human DNA methyltransferase DNMT1. P26358. hit rate 0.83% among 360,000. DNMT1 molecular beacon, Hinp1I cleavage, fluorescence. inhibition (reported as % activation of signal), % at 10 µM; in the data active = inhibition above about 50%
Scp-1 conf: confirmation of human Scp-1 phosphatase inhibitors; shares compounds with Scp1 inh; recombinant SCP-1 catalytic domain, phosphate release, malachite green absorbance; inhibition, % at 20 µM; hit rate 61% among 2,500; AID 540281;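 note: plate controls were DMSO with enzyme for no effect and buffer wells lacking enzyme for full effect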
MG interference: interferes with malachite green readout, flagging false Scp-1 hits. shares compounds with Scp1 inh. apparent inhibition (interference), % at 20 µM. 2,500 tested, under 10 active. Colorimetric interference counterscreen, malachite green absorbance 630 nm. AID 540313;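 note: compounds added after enzyme reaction finished so only phosphate colour detection is probed; plate controls were DMSO wells with completed Scp-1 reaction for no effect and substrate wells lacking enzyme for full effect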
Scp-1 Tm shift: binds human Scp-1, shifting its melting temperature; thermal shift relative to vanadate control, % at 40 µM; hit rate 25% among 1,500; Recombinant SCP1, Sypro Orange thermal shift Tm; shares compounds with Scp1 inh; AID 540329;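 active = substances whose mean melting-temperature shift, as a percentage of the reference inhibitor's shift, reaches about 5.3%, limit read from the data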;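 note: 0% = Tm of DMSO wells and 100% = Tm with sodium orthovanadate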
DNMT1 interf DR: shows spectral interference in the DNMT1 beacon assay | IC50, µM | 200 tested, under 10 active | molecular beacon fluorescence, spectral interference counter-screen | shares compounds with DNMT1 block; call rule not given here
DNMT1 inh conf: confirmation of human DNMT1 inhibitors | DNMT1 molecular beacon HinP1I cleavage, fluorescence | shares compounds with DNMT1 block | inhibition, % at 10 µM | hit rate 8% among 2,300 | AID 602385;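 active = average inhibition of at least 30% in the single-concentration confirmation test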
DNMT1 interf: beacon fluorescence artifact counter-screen; hit rate 1% among 2,300; DNMT1 molecular beacon spectral interference counterscreen, fluorescence 485/520; shares compounds with DNMT1 block; activation (fluorescence interference), % at 10 µM;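 active = activation of at least 30% at 10 µM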;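 note: DNMT1 catalytic domain with a HinP1I cleavage step and a FAM/dabcyl DNA beacon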
The depositor's hits bear a star; nt = no result shown.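 Rule for the calls, unless noted: active = inhibition of at least 30% at 20 µM; inactive = the rest.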

SMILES	Rpn11 block	Scp1 inh	SUMO1 PPI mod	STEP inh	LMPTP inh	DNMT1 block	Scp-1 conf	MG interference	Scp-1 Tm shift	DNMT1 inh conf	DNMT1 interf	others
Cc1ccccc1Nc1nnc(SCC(=O)NC(=O)NCc2ccco2)s1	-21	84*	6	1	25	90*	61*	-17	5	2	1
CSc1nc(SCCO)c2sc3nc(-c4ccco4)c4c(c3c2n1)CC(C)(C)OC4	nt	79*	60*	8	45	98*	43*	-10	7.4*	8	1
N#C/C(=C\c1ccncc1)c1nc2ccccc2[nH]1	18	-8	-13	1	0	-3	nt	nt	nt	nt	nt
OC(c1ccc(F)cc1)c1nc(-c2cccs2)cs1 (configuration not stated)	-4	nt	-8	1	0	2	nt	nt	nt	nt	nt
O=C(O)c1cccc(-n2cccc2/C=C2/SC(=O)N(CC(=O)N3CCCC3)C2=O)c1	-14	67*	-1	23	1	70*	54*	-20	-8	2	4
O=C(O)c1cccc(-n2cccc2/C=C2/NC(=O)N(c3cccc(Cl)c3)C2=O)c1	-1	85*	35	3	5	97*	64*	-16	4	25	4
COc1ccc(-c2csc(NC(=O)CSc3nc(C)cs3)n2)cc1	6	-14	4	2	-3	-5	nt	nt	nt	nt	nt
Cc1cc(NC(=O)CSc2sc3c(O)cc(=O)[nH]c3c2C#N)ccc1Br	38	59*	13	8	40	61*	52*	-18	17*	3	2
Cc1nnc(SCC(=O)NC(=O)NCc2ccco2)n1Cc1ccccc1	-25	87*	5	-1	18	66*	63*	-12	-5	3	4
O=C(CSc1nccc(=O)[nH]1)NCc1ccco1	-5	93*	27	10	1	77*	69*	-3	3	3	0
O=C(CN1C(=O)S/C(=C/c2cccn2-c2ccc(O)cc2)C1=O)N1CCCC1	-1	-1	-15	1	0	-3	nt	nt	nt	nt	nt
COc1ccc(-c2csc(NC(=O)CSc3nc(C)nc4sc(C(=O)O)c(C)c34)n2)cc1	-19	87*	22	0	3	81*	64*	-13	10*	62*	5	DNMT1 interf DR=>99
O=C(O)c1cccc(-n2cccc2C=C2C(=O)c3ccccc3C2=O)c1	3	31	4	9	3	49	nt	nt	nt	nt	nt
O=C(CSc1nnc(Nc2ccccc2F)s1)NCc1ccco1	-18	83*	13	-1	21	76*	63*	-14	4	2	-2
O=C(COC(=O)C1CCN(S(=O)(=O)c2cc([N+](=O)[O-])ccc2Cl)CC1)Nc1ncc(Cl)cc1Cl	-15	68*	11	22	10	86*	58*	-10	14*	4	-3
Cc1cc(C)cc(OCC(=O)N2CCN(c3ncccn3)CC2)c1	0	3	6	-1	-1	-2	nt	nt	nt	nt	nt
COc1cccc(CN2CC(C(=O)N3CCCO3)CCC2=O)c1 (configuration not stated)	-3	-11	-1	-2	0	2	nt	nt	nt	nt	nt
COc1ccc(C(=O)NCC(=O)Nc2ccc(-c3ccccc3)cc2)cc1	5	95*	4	12	23	53*	84*	-8	-20	1	-4
O=C(CSc1nnc(COc2ccccc2Cl)o1)NC(=O)NCc1ccco1	-11	76*	20	4	34	72*	44*	-7	-8	1	4
O=C(C1=C(O)C(=O)N(c2ccccc2)C1c1ccc([N+](=O)[O-])cc1)c1cccs1 (configuration not stated)	2	-5	-16	1	2	-1	nt	nt	nt	nt	nt
NS(=O)(=O)c1ccc(CCNC(=O)c2cccc([N+](=O)[O-])c2)cc1	3	3	-16	-4	1	-2	nt	nt	nt	nt	nt
Cc1cccn2c(=O)c3cc(C#N)c(=NC(=O)c4ccco4)n(Cc4ccco4)c3nc12	-30	76*	7	22	46	61*	36*	-8	10.0*	0	3
NC(=O)CC(NC(=O)Cc1ccc(Cl)cc1)c1ccc(NCCOc2ccccc2)c([N+](=O)[O-])c1 (configuration not stated)	7	-11	-6	4	1	-7	nt	nt	nt	nt	nt
Cc1cccc(NC(=O)CN2C(=O)N/C(=C\c3cccn3-c3cccc(C(=O)O)c3)C2=O)c1	-9	18	-14	3	0	34	nt	nt	nt	nt	nt
N#C/C(=C/c1ccc(OC(=O)c2ccc(Br)s2)cc1)c1nc2ccccc2[nH]1	32	96*	8	27	32	85*	80*	-4	-5	3	-6
C/C=C/C=C/C(=O)[C@@H]1[C@@H]([C@]2(C)OC(=O)C(C)=C2O)[C@H]2/C(=C(O)/C=C/C=C/C)C(=O)[C@]1(C)C(=O)C2(C)O (some centres not stated)	6	72*	25	5	2	85*	51*	-19	11*	61*	1	DNMT1 interf DR=>99
O=C(O)c1cccc(-n2cccc2/C=C2\SC(=O)N(Cc3ccccc3F)C2=O)c1	7	93*	-5	11	8	91*	81*	-24	-6	6	0
O=C(CSc1nc2ncccc2[nH]1)NCc1ccco1	-16	11	1	2	-1	3	nt	nt	nt	nt	nt
Cc1cc(NC(=O)CSc2nc3[nH]c(=O)cc(O)c3s2)ccc1Br	10	4	7	3	1	-3	nt	nt	nt	nt	nt
CCCOc1ccc(/C=c2\sc3nc(-c4ccco4)nn3c2=O)cc1OCC	-11	84*	14	1	2	73*	9	-25	nt	3	1
